# hIAP block = human IAP inhibitors, primary screen, biochemical, luminescence, uHTS. purified IAP, CDP-Star luminescence, 30 min. 0.12% of 330,000 active. inhibition, % at 10 µM. Intestinal-type alkaline phosphatase (Homo sapiens), P09923;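 active = inhibition reaching a set limit with compound at 10 µM in the primary screen, cut at about 35% in these data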;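 note: plate controls were DMSO wells with enzyme for no effect and no-enzyme buffer wells for full effect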
# Target sequence (P09923 whole entry, looked up): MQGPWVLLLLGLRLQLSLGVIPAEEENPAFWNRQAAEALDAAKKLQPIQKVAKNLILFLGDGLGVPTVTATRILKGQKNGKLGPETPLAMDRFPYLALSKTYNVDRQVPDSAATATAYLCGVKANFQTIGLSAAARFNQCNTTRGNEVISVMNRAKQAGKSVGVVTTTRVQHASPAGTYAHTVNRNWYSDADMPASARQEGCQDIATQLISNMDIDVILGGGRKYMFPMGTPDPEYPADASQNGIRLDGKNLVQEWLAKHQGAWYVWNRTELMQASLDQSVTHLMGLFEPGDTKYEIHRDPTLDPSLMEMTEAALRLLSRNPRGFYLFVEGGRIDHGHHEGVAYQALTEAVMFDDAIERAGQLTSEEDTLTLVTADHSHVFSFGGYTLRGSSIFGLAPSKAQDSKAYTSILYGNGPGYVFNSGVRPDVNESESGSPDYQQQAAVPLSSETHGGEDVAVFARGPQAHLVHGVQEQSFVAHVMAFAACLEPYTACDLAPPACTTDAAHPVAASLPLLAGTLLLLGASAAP
# hIAP act = human IAP activators, primary screen, biochemical, luminescence, uHTS; Intestinal-type alkaline phosphatase (Homo sapiens), P09923; purified human IAP, CDP-Star luminescence, 30 min; stronger effect = higher value; 1 = vehicle-only enzyme, 0 = enzyme-free background; activation factor at 10 µM; 0.16% of 330,000 active; AID 2524, 2010;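 active = activation factor of the enzyme at least 2-fold when tested at 20 µM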
# bIAP activator = bovine intestinal alkaline phosphatase activators, primary screen, biochemical, bovine IAP, CDP-star luminescence; alkaline phosphatase, intestinal [Bos taurus]; purified bovine IAP, 30 min; stronger effect = higher value; fold of DMSO-control signal, blank-subtracted; activation factor at 20 µM; 0.17% of 200,000 active; AID 1016, 2008;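 active = activation factor of 2 or more at 20 µM, a signal rise over negative controls twice the positive control's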
# mIAP inh = inhibitors of mouse IAP, primary screen, biochemical, luminescence, uHTS. purified mouse IAP, CDP-Star luminescence, 30 min. inhibition, % at 10 µM. 0.2% of 330,000 active. AID 2806, 2010;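 active = inhibition of at least 40% at 10 µM in the primary screen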;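 note: plate controls were DMSO with enzyme for no effect and no enzyme wells for full effect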
# bIAP inh = bovine intestinal alkaline phosphatase inhibitors, primary screen, selectivity assay for TNAP inhibitor project, biochemical, bovine IAP, CDP-star luminescence | purified bovine IAP, 30 min | inhibition, % at 20 µM | 190,000 tested, under 10 active;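 active = over 50% inhibition of intestinal alkaline phosphatase at 20 µM in the single-dose screen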
#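 Assay system: bovine IAP enzyme; medium: DEA buffer 100 mM, pH 9.8, with MgCl2 1.0 mM, ZnCl2 0.02 mM; doses: 20 µM single dose; incubation: enzyme reaction for 30 min at room temperature; detection: CDP-star luminescence signal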
# mIAP activ = activators of mouse IAP, primary screen, biochemical, luminescence, uHTS | intestinal alkaline phosphatase [Mus musculus] | muIAP, CDP-Star luminescence, 30 min; stronger effect = higher value; 1 = vehicle-only enzyme signal, 0 = enzyme-free wells | activation factor at 10 µM | 0.24% of 330,000 active;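 active = activation factor of at least 2 at 20 µM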
#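 also added = chemiluminescent substrate CDP-Star | test system = mouse IAP enzyme | signal = chemiluminescence readout | compound = DMSO-dissolved test compounds | incubation = 30 min at room temperature | benchmarks = DMSO wells, no-enzyme wells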
# hIAP act conf = human IAP activators, confirmation, biochemical, luminescence, single concentration, uHTS hits; shares compounds with hIAP act; purified IAP, CDP-Star luminescence, 30 min; stronger effect = lower value; activation (%Activity, negative = activation), % at 8.3 µM; 10% of 880 active; AID 434926, 2010;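 active = at least twofold enzyme activation in any of six single-dose repeats, which the averaged readout prints as negative percent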
# * = called active by the depositor; x = no result given. A selection: hits, their analogues and other compounds. The true share with any hit is near 0.72%.
SMILES,hIAP block,hIAP act,bIAP activator,mIAP inh,bIAP inh,mIAP activ,hIAP act conf
O=C(N/N=C/c1c(F)cccc1Cl)c1cc(C2CC2)[nH]n1,-105,2*,x,-1,x,1,38
CCCn1c(N/N=C(C)\C=C\c2ccccc2)nc2c1c(=O)[nH]c(=O)n2C,-125,2.3*,2*,-14,-101,1.1,-28
COc1ccc(/C=C/CN2CCC(n3nccc3NC(=O)C3CCCC3)CC2)cc1,-109,2.1*,x,-45,x,1.5,6
COc1cc(NC(=O)c2cccs2)c(OC)cc1NC(=O)CCC(=O)Nc1ccc2ncccc2c1,-7,1.1,0.9,1,8,0.99,x
O=C1c2ccccc2S(=O)(=O)c2cc(N3CCC(C(=O)N4CCCCC4)CC3)ccc21,19,0.81,x,-2,x,1,x
COc1ccc(C)cc1NC(=S)NNC(=O)c1ccccc1Cl,-110,2.1*,1.3,14,-32,0.86,2
CCOC(=O)c1c(NC(=S)NCC2CCCO2)sc(C)c1C (stereo not given),-14,1.1,1,12,-1,0.88,x
Cc1cccc(NC(=S)NC(=O)/C=C/c2ccco2)c1,-21,1.2,1,17,-2,0.83,x
CCCCOc1ccc(C(=O)NNC(=O)C2C3C=CC(C3)C2C(=O)O)cc1 (stereo not given),-8,1.1,x,6,x,0.94,x
COc1cc(/C=C2\Oc3cc(O)ccc3C2=O)ccc1O,46*,0.55,x,20,x,0.8,10
COc1ccc(Cl)cc1NC(=S)N1CC(C)OC(C)C1 (stereo not given),8,0.92,x,-4,x,1,x
O=C(NC(=S)NNC(=O)c1ccccc1O)c1cccs1,-102,2*,x,23,x,0.77,-3
CC(SCC(=O)Nc1ccccc1Br)c1nc2ccccc2c(=O)[nH]1 (stereo not given),8,0.92,x,4,x,0.96,x
CCOc1ccc(C2NC(=O)C(C#N)=C(S)N2c2ccc(C)cc2)cc1OC (stereo not given),-103,2*,0.9,14,7,0.86,-77
Cc1ccc(OCc2cc(C(=O)NC3CCCCC3)no2)cn1,-17,1.2,x,-6,x,1.1,x
COc1ccccc1C(=O)NCC(=O)NNc1ncnc(N)c1[N+](=O)[O-],-159,2.6*,1.3,25,-30,0.75,-31
CC(C)CC1CC(C)(c2csc(NNC(=O)c3ccccc3)n2)OC1=O (stereo not given),-67,1.7,1.4,-1,-40,1,x
CCN1/C(=C/c2ccc3cc(C)ccc3[n+]2CC)Sc2ccc3sccc3c21,35*,0.65,x,43*,x,0.57,0
COc1cccc(CN2CCC(n3nccc3NC(=O)CCCc3ccccc3)CC2)c1,-228,3.3*,x,-66,x,1.7,-17
CCN1CCN(C(c2cccs2)C(C)NC(=S)Nc2cc(C)ccc2C)CC1 (stereo not given),2,0.98,x,-10,x,1.1,x
COc1ccc(NC(=O)NC2(C)CCS(=O)(=O)C2)cc1 (stereo not given),-2,1,x,-8,x,1.1,x
COc1cc(/C=C2\SC(=S)N(NC(=O)c3ccc(O)cc3)C2=O)ccc1O,44*,0.56,x,34,x,0.66,2
CCCn1c(/C=C/c2ccccc2)nc2ccccc21,-214,3.1*,0.8,4,21,0.96,37
Cc1nc(S/C(=C\c2ccc(OCc3ccccc3Cl)cc2)C(=O)O)n[nH]1,-113,2.1*,1.1,11,-10,0.89,-48
O=C(Nc1cccc(Cl)c1)C1CCCCC1,1,0.99,x,-1,x,1,x
SMILES,hIAP block,hIAP act,bIAP activator,mIAP inh,bIAP inh,mIAP activ,hIAP act conf
COc1ccc(NC(=S)NC(=O)/C=C/c2ccco2)c(OC)c1,11,0.89,x,9,x,0.91,x
CCOc1ccccc1C(=O)Nc1cc(C(=O)NCC(C)C)ccc1Cl,-4,1,1,-1,2,1,x
COC(=O)CCC(=O)Nc1ccc2oc3c(c2c1)CCCC3,42*,0.58,x,11,x,0.89,-39
CC(/C=N/NC(=O)CCn1nnc2ccccc21)=C\c1ccccc1,35*,0.65,1.5,3,-52,0.97,-89*
COc1ccccc1NC(=S)NCc1ccccc1,-5,1.1,x,3,x,0.97,x
COC(=O)c1ccc(N2CCOCC2)c(NC(=O)Nc2cccc(OC)c2)c1,0,1,1,-23,-1,1.2,x
COc1ccccc1CCNC(=O)C1CCN(c2nnc(C)c3c(C)n(-c4ccc(C)cc4)nc23)CC1,-132,2.3*,x,-25,x,1.3,31
COc1ccc(C(=O)NCc2ccc3c(c2)OCO3)cc1S(=O)(=O)N1CCCC1,2,0.98,x,6,x,0.94,x
COc1ccc(CS(=O)c2nc(C)cc(C)c2S(C)(=O)=O)cc1 (stereo not given),4,0.96,1.1,8,-12,0.92,x
Cn1c(C(=O)N2CCCC(C(=O)NCc3cccs3)C2)cc2sccc21 (stereo not given),38*,0.62,1,4,5,0.96,-50
CC(=O)Nc1ccc(S(=O)(=O)N2CCN(S(=O)(=O)N3CCOCC3)CC2)cc1,-15,1.1,x,-11,x,1.1,x
OC(c1nc2ccccc2[nH]1)C(O)c1nc2ccccc2[nH]1 (stereo not given),-146,2.5*,x,0,x,1,-4
O=C(c1ccco1)N1CCN(c2nc(-c3ccc(F)cc3)cs2)CC1,-100,2*,1.1,18,-10,0.81,3
Cc1cc2nnc(SCC(=O)Nc3cccc(S(=O)(=O)N4CCOCC4)c3)n2c2ccccc12,-4,1,1,-6,1,1.1,x
Nc1cc(Nc2ccccc2)ccn1,38*,0.62,x,4,x,0.96,8
COCCS(=O)(=O)N(Cc1ccc(Br)cc1)[C@@H](C)C(=O)OC,x,x,x,-11,x,1.1,x
COc1ccccc1C1CN(c2ccccc2)N=C1c1cccs1 (stereo not given),60*,0.4,1.2,-53,-25,1.5,-128*
CC(=O)Nc1ccc(S(=O)(=O)NNC(=O)C(=O)NNc2ccccn2)cc1,-185,2.8*,x,7,x,0.93,-31
CS(=O)(=O)c1ccc(C(=O)NNC(=O)c2cc(-c3ccccc3)n[nH]2)cc1,51*,0.49,x,26,x,0.74,7
Cc1cccc(S(=O)Cc2ccc(C(=O)N3CCOCC3)o2)c1 (stereo not given),-8,1.1,x,2,x,0.98,x
CC1CCCC/C1=N/Nc1ccc([N+](=O)[O-])cc1[N+](=O)[O-] (stereo not given),37*,0.63,0.1,19,x,0.81,8

# Screens deposited in PubChem BioAssay by Sanford-Burnham Center for Chemical Genomics.
